Laboratory results as given in ChEMBL document CHEMBL1148825, “Beta- and gamma-di- and tripeptides as potential substrates for the oligopeptide transporter hPepT1” (J Med Chem, 2007).
The source made the active and inactive calls. The rule behind the calls is not given here. Square brackets hold non-standard residues; d marks the D form. Peptide text beside a SMILES is read from it. Sar = CNCC(=O)O

Assays:
[1] = Apparent permeability from apical to basolateral side of human Caco-2 cells in presence of 5 mM GlySar; format: ADME, cell-based; conditions: Caco-2, with GlySar 5 mM
[2] = Apparent permeability from apical to basolateral side of human Caco-2 cells; format: ADME, cell-based
In short: (§1)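 Caco-2 monolayers (passage 94-100) on polycarbonate inserts, differentiated 24 ± 1 days. Transport in HBSS with pH gradient: apical pH 6.0 (10 mM MES), basolateral pH 7.4 (25 mM HEPES), 0.5% DMSO final. Samples taken at intervals, replaced with HBSS + 0.5% DMSO. Papp = dQ/dt × 1/(A × c0), from steady-state flux; n = 3-4.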

[3] = Apparent permeability from basolateral to apical side of human Caco-2 cells; format: ADME, cell-based; in short: as §1
[4] = target: T1, Solute carrier family 15 member 1 (Homo sapiens) (UniProt P46059); assay: Inhibition of [3H]GlySar uptake at human PepT1 in Caco-2 cells; format: cell-based
T1 sequence (whole entry): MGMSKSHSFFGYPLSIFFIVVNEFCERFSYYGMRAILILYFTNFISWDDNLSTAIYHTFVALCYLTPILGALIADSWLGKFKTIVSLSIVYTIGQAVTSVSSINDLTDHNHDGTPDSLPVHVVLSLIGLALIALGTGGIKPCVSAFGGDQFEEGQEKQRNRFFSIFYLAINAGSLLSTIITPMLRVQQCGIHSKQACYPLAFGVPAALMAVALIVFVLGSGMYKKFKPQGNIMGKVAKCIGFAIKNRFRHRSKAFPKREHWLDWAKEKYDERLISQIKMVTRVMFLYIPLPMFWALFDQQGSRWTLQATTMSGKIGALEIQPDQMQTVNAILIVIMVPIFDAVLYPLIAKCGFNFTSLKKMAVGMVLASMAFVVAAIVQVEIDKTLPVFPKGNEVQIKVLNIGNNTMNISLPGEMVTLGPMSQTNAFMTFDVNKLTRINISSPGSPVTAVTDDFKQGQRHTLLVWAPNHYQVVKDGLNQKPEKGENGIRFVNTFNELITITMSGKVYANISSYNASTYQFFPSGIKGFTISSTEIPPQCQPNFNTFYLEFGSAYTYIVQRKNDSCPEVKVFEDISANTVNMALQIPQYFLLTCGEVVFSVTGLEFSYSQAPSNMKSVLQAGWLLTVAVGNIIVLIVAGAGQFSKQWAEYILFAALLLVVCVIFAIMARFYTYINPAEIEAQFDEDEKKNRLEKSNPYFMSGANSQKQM
In short: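 Uptake into differentiated Caco-2 monolayers under apical pH 6.0/basolateral pH 7.4 HBSS. 5 min incubation with 1 µCi/mL [3H]GlySar (250 nM), with or without 4 mM test compound in the apical donor chamber. Stopped by removing solution and three ice-cold HBSS washes. Monolayer radioactivity counted relative to control; SD, n = 3, significance at p < 0.05.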

[5] = Apparent permeability from apical to basolateral side of human Caco-2 cells at pH 7.4 after 180 mins; format: ADME, cell-based; conditions: Caco-2, pH 7.4
In short: (§2)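 Caco-2 monolayers (passage 94-100, differentiated 24 ± 1 days on inserts). Transport in HBSS at pH 7.4 on both sides, 0.5% DMSO final, over 180 min. Run with and without P-gp inhibitor GF120918 at 2 µM. Samples taken at intervals. Papp from steady-state flux divided by filter area and initial donor concentration.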

[6] = Apparent permeability from basolateral to apical side of human Caco-2 cells at pH 7.4 after 180 mins; format: ADME, cell-based; conditions: Caco-2, pH 7.4; in short: as §2
[7] = Apparent permeability across human Caco-2 cells; format: ADME, cell-based
In short: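 Caco-2 monolayers (passage 94-100) on 0.4 µm polycarbonate inserts, seeded 4.4 × 10^5 cells per cm2, differentiated 24 ± 1 days. Transport in HBSS with 0.5% DMSO, apical pH 6.0 (10 mM MES), basolateral pH 7.4 (25 mM HEPES); P-gp runs at pH 7.4. Both directions sampled over time. Papp = dQ/dt × 1/(A × c0); n = 3-4.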

SMILES | Papp A→B [1] [×10⁻⁶ cm/s] | Papp A→B [2] [×10⁻⁶ cm/s] | Papp B→A [3] [×10⁻⁶ cm/s] | Activity [4] | Papp A→B at 3 h [5] [×10⁻⁶ cm/s] | Papp B→A at 3 h [6] [×10⁻⁶ cm/s] | Papp [7] [×10⁻⁶ cm/s]
CC(C)C[C@H](CCNC(=O)[C@H](C)CCNC(=O)[C@@H](CCN)C(C)C)C(=O)O | 0.026 | 0.034 | 0.094 | inactive |  |  | 
CC(C)C[C@@H](CC(=O)O)NC(=O)C[C@H](C)N | 0.291 | 0.613 | 0.129 | Active |  |  | 
CC(C)C[C@@H](CC(=O)O)NC(=O)[C@@H](C)CN | 0.055 | 0.095 | 0.084 | Active |  |  | 
CC(C)[C@H](N)CC(=S)N[C@@H](C)CC(=O)O | 0.393 | 0.754 | 0.124 | Active |  |  | 
CN(CC(=O)O)C(=O)CN [GLYCYLSARCOSINE] (H-Gly-[Sar]-OH) |  |  |  |  |  |  | 11
CC(C)C[C@@H](CNC(=O)[C@@H](C)CNC(=O)[C@H](CN)C(C)C)C(=O)O | 0.023 | 0.024 | 0.071 | Active |  |  | 

Second part, led by results:

Papp A→B [1] [×10⁻⁶ cm/s] | Papp A→B [2] [×10⁻⁶ cm/s] | Papp B→A [3] [×10⁻⁶ cm/s] | Activity [4] | Papp A→B at 3 h [5] [×10⁻⁶ cm/s] | Papp B→A at 3 h [6] [×10⁻⁶ cm/s] | SMILES | Papp [7] [×10⁻⁶ cm/s]
0.028 | 0.033 | 0.097 | Active | 0.021 | 0.115 | CCC[C@@H](C[C@H](C)NC(=O)[C@H](C)C[C@@H](NC(=O)[C@@H](Cc1ccccc1)C[C@@H](C)N)C(C)C)C(=O)O | 
0.031 | 0.037 | 0.071 | Active |  |  | NCCCC[C@@H](CC(=O)N[C@H](CC(=O)O)Cc1ccccc1)NC(=O)C[C@@H](N)CO | 
0.039 | 0.049 | 0.061 | Active |  |  | C[C@H](N)CC(=O)N[C@@H](CCCCN)CC(=O)N[C@H](CC(=O)O)Cc1ccccc1 | 
 | 0.037 | 0.078 | Active | 0.044 | 0.051 | C[C@H](N)CC(=O)N[C@@H](CCCCN)CC(=O)O | 
0.045 | 0.072 | 0.075 | Active |  |  | NCCCC[C@H](N)CC(=O)N[C@H](CC(=O)O)Cc1ccccc1 | 
0.043 | 0.044 |  | inactive |  |  | C[C@@H](CC(=O)O)NC(=O)C[C@H](C)NC(=O)C[C@@H](N)CO | 
